Reference: PMC12783166 (Clinical Pharmacokinetics, 2025)

How the values were obtained:
[1] = Individual predicted steady-state exposures; format: in vivo, human; conditions: for AUC / Cmax: human, plasma, oral
Method in brief: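 Steady-state AUC24, Ctrough, Cmax and Cavg were derived from each individual's Bayesian post hoc estimates from the final three-compartment population PK model, with sequential zero-/first-order lagged absorption. Values are summarised per […] as mean (SD) and median (5th–95th percentile).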

[2] = cited from earlier work
[3] = Phase 2 population PK model; format: in vivo, human; conditions: Phase 2 Model
P-gp = conditions: cited from earlier work
[4] = oral administration of a 60-mg dose

In the case of `C[C@@H]1[C@H](c2c(F)ccc(F)c2F)C[C@H](NC(=O)c2cnc3c(c2)C[C@@]2(C3)C(=O)Nc3ncccc32)C(=O)N1CC(F)(F)F` [atogepant, Atogepant], the “Ctrough, Median (5th to 95th percentile)” value ([1]; PROGRESS CM, 60 mg QD) is reported as 14.4 (2.23–287) ng/mL, the “Time above ½EC90 (4.2 ng/mL or 7 nM), Mean (SD)” value ([1]; PROGRESS CM, 60 mg QD) is reported as 23.9 (0.88) hr and the “Time above ½EC90 (4.2 ng/mL or 7 nM), Median (5th to 95th percentile)” value ([1]; PROGRESS CM, 60 mg QD) is reported as 24.0 (15.5–24.0) hr. It also gave an AUC ([1]; 10 mg, AUC24, Mean (SD), ADVANCE EM, 10 mg QD) of 525 ng·h/mL, an AUC ([1]; 10 mg, AUC24, Mean (SD), CGP-MD-01 EM, 10 mg QD) of 461 ng·h/mL and an AUC ([1]; 10 mg, AUC24, Median (5th to 95th percentile), ADVANCE EM, 10 mg QD) of 464 ng·h/mL. It also gave an AUC ([1]; 10 mg, AUC24, Median (5th to 95th percentile), CGP-MD-01 EM, 10 mg QD) of 464 ng·h/mL, a Cmax ([1]; 10 mg, Mean (SD), ADVANCE EM, 10 mg QD) of 81.7 ng/mL and a Cmax ([1]; 10 mg, Mean (SD), CGP-MD-01 EM, 10 mg QD) of 74.5 ng/mL. It also gave a Cmax ([1]; 10 mg, Median (5th to 95th percentile), ADVANCE EM, 10 mg QD) of 73.3 ng/mL, a Cmax ([1]; 10 mg, Median (5th to 95th percentile), CGP-MD-01 EM, 10 mg QD) of 73.9 ng/mL and an AUC ([1]; 30 mg, AUC24, Mean (SD), ADVANCE EM, 30 mg QD) of 1830 ng·h/mL. For the same molecule, the AUC ([1]; 30 mg, AUC24, Mean (SD), CGP-MD-01 EM, 30 mg BID) was 3900 ng·h/mL, the AUC ([1]; 30 mg, AUC24, Mean (SD), CGP-MD-01 EM, 30 mg QD) was 1710 ng·h/mL and the AUC ([1]; 30 mg, AUC24, Median (5th to 95th percentile), ADVANCE EM, 30 mg QD) was 1560 ng·h/mL. For the same molecule, the AUC ([1]; 30 mg, AUC24, Median (5th to 95th percentile), CGP-MD-01 EM, 30 mg BID) was 3180 ng·h/mL, the AUC ([1]; 30 mg, AUC24, Median (5th to 95th percentile), CGP-MD-01 EM, 30 mg QD) was 1590 ng·h/mL and the AUC ([1]; 30 mg, AUC24, Median (5th to 95th percentile), PROGRESS CM, 30 mg BID) was 3230 ng·h/mL. It also gave a Cmax ([1]; 30 mg, Mean (SD), ADVANCE EM, 30 mg QD) of 271 ng/mL, a Cmax ([1]; 30 mg, Mean (SD), CGP-MD-01 EM, 30 mg BID) of 327 ng/mL and a Cmax ([1]; 30 mg, Mean (SD), CGP-MD-01 EM, 30 mg QD) of 260 ng/mL. The Cmax ([1]; 30 mg, Median (5th to 95th percentile), ADVANCE EM, 30 mg QD) was 244 ng/mL, the Cmax ([1]; 30 mg, Median (5th to 95th percentile), CGP-MD-01 EM, 30 mg BID) was 284 ng/mL and the Cmax ([1]; 30 mg, Median (5th to 95th percentile), CGP-MD-01 EM, 30 mg QD) was 247 ng/mL. For the same molecule, the Cmax ([1]; 30 mg, Median (5th to 95th percentile), PROGRESS CM, 30 mg BID) was 296 ng/mL, the AUC ([1]; 60 mg, AUC24, Mean (SD), ADVANCE EM, 60 mg QD) was 3740 ng·h/mL and the AUC ([1]; 60 mg, AUC24, Mean (SD), CGP-MD-01 EM, 60 mg BID) was 7940 ng·h/mL. For the same molecule, the AUC ([1]; 60 mg, AUC24, Mean (SD), CGP-MD-01 EM, 60 mg QD) was 3640 ng·h/mL, the AUC ([1]; 60 mg, AUC24, Mean (SD), ELEVATE EM, 60 mg QD) was 3530 ng·h/mL and the AUC ([1]; 60 mg, AUC24, Median (5th to 95th percentile), ADVANCE EM, 60 mg QD) was 3220 ng·h/mL. For the same molecule, the AUC ([1]; 60 mg, AUC24, Median (5th to 95th percentile), CGP-MD-01 EM, 60 mg BID) was 6900 ng·h/mL, the AUC ([1]; 60 mg, AUC24, Median (5th to 95th percentile), CGP-MD-01 EM, 60 mg QD) was 3450 ng·h/mL and the AUC ([1]; 60 mg, AUC24, Median (5th to 95th percentile), ELEVATE EM, 60 mg QD) was 3310 ng·h/mL. It also gave an AUC ([1]; 60 mg, AUC24, Median (5th to 95th percentile), PROGRESS CM, 60 mg QD) of 2900 ng·h/mL, a Cmax ([1]; 60 mg, Mean (SD), ADVANCE EM, 60 mg QD) of 561 ng/mL and a Cmax ([1]; 60 mg, Mean (SD), CGP-MD-01 EM, 60 mg BID) of 634 ng/mL. The Cmax ([1]; 60 mg, Mean (SD), CGP-MD-01 EM, 60 mg QD) was 545 ng/mL, the Cmax ([1]; 60 mg, Median (5th to 95th percentile), ADVANCE EM, 60 mg QD) was 504 ng/mL and the Cmax ([1]; 60 mg, Median (5th to 95th percentile), PROGRESS CM, 60 mg QD) was 504 ng/mL. For the same molecule, the “Area under the concentration–time curve (AUC)” value ([2]; 60-mg dose) was ~ 3470 ng h/mL, the “Dose proportionality of PK” value [2] was “dose-proportional up to a 300-mg single dose and multiple doses of 170 mg/day” and the Food effect [2] was “no clinically significant food effect”. The “Half-life (t1/2)” value [2] was ~ 11 h, the Accumulation ([2]; multiple doses) was “no accumulation” and the “Maximum plasma concentration (Cmax)” value [2, 4] was ~ 740 ng/mL. For the same molecule, the “Time to achieve a pharmacologically effective concentration” value [2, 4] was at most 30 min, the Blood-plasma ratio [3] was 0.567 and the “Lag time [ALAG (h)]” value [3] was 0.298 h. For the same molecule, the “Effect of solution on ALAG” value ([3]; fractional covariate effect) was −0.191, the “Effect of solution on Frel” value ([3]; fractional covariate effect) was −0.547 and the “Apparent clearance healthy participants [CL/F (L/h)]” value ([3]; healthy participants) was 18.2 L/h. The “Absorption rate constant [ka (/h)]” value ([3]; healthy participants and EM patients) was 1.31 h⁻¹, the “Apparent clearance patients [CL/F (L/h)]” value ([3]; patients) was 18.2 L/h and the “Exponential effect of dose on Frel” value ([3]; power exponent) was 0.163. The “Exponential effect of dose on ka” value ([3]; power exponent) was −0.252, the σprop ([3]; proportional residual error) was 0.339 and the “σprop (study CGP-MD-01)” value ([3]; proportional residual error) was 0.572. For the same molecule, the “σprop (study CGP-PK-02)” value ([3]; proportional residual error) was 0.252, the “ω^2CL/F” value ([3]; variance of IIV) was 0.0724 and the “ω^2Q/F” value ([3]; variance of IIV) was 0.550. The “ω^2ka” value ([3]; variance of IIV) was 0.683, the “ω^2IOVFrel” value ([3]; variance of IOV) was 0.228 and the Transporter substrate status (P-gp) was “substrate”.
